The test system of data set [1] is Jurkat cells (human T-cell leukemia). The experiment in a line: In vitro antiproliferative activity. As to conditions: 72 h, read-out: IC50 Jurkat. The class given is cell-based. Summed up:
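Cells grown in RPMI-1640; 8 × 10^3 cells per well, pre-incubated 18 h at 37 °C, 5% CO2. Medium replaced with fresh medium containing test compound at several concentrations (from 10 mM DMSO stocks; DMSO ≤0.25% final), 72 h at 37 °C.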

Data set [2] deals with BNL 1ME A.7R.1 hepatocellular carcinoma tumors. The experiment in a line: In vivo antitumor activity, syngeneic hepatocellular carcinoma model. As to conditions: Balb/c mice; for tumor growth inhibition vs control (significance): 5 mg/kg intraperitoneally daily. A digest of the protocol:
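Male Balb/c mice, 8 weeks old, injected subcutaneously in the dorsal region with 10^7 BNL 1ME A.7R.1 cells in 200 μL sterile PBS. At about 100 mm3, mice were randomized into four groups of 5. Tumors measured by caliper daily for 7 days; V = AB2/2.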

The subject of data set [3] is panel of seven human cancer cell lines. The data set can be described thus: Antiproliferative activity over the panel of seven human cancer cell lines. The class given is cell-based. A digest of the protocol: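 Jurkat, RS4;11 and HL-60 cells grown in RPMI-1640; MCF-7, A549, HeLa and HT-29 cells in DMEM; both media with 10% FBS plus penicillin/streptomycin. 8 × 10^3 cells/well settled 18 h at 37 °C, 5% CO2, then exposed to graded compound for 72 h. DMSO ≤0.25%. MTT viability read.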

The test system of data set [4] is PBL not stimulated with PHA. The experiment in a line: Cytotoxicity in noncancer cells, resting PBL. The class given is cell-based. As to conditions: Homo sapiens, 72 h, read-out: IC50 PBLresting. A digest of the protocol: (§1)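 Peripheral blood lymphocytes from healthy donors isolated on a Lymphoprep gradient, washed, held overnight at 1.0 × 10^6 cells/mL in RPMI-1640 with 10% FBS. Nonadherent cells reseeded at 5 × 10^5 cells/mL. PHA-stimulated set received 2.5 μg/mL PHA; resting set had no PHA. Graded compound for 72 h; viability by MTT.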

The next data set concerns PBL stimulated with PHA. The data set can be described thus: Cytotoxicity in noncancer cells, PHA-stimulated PBL. As to conditions: Homo sapiens, 72 h, read-out: IC50 PBLPHA. The class given is cell-based. Summed up: as §1
Data set [5] can be described thus: Body weight during in vivo antitumor treatment. Details: species or system Balb/c mice. As to conditions: 3g at the higher dose (10 mg/kg ip).
The next data set relates to Jurkat and HeLa cells. The experiment in a line: Flow cytometric analysis of cell cycle distribution. As to conditions: for lowest concentration giving a rise in G2/M cells: 24 h treatment. The class given is cell-based, human. Summed up:
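5 × 10^5 HeLa or Jurkat cells exposed to graded compound concentrations for 24 h. Cells collected, fixed in ice-cold 70% ethanol, treated with lysis buffer containing RNase A and 0.1% Triton X-100, then stained with propidium iodide. DNA content measured by flow cytometry; phase distribution derived from DNA histograms.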
A general note: A flow cytometer gives signals particle by particle.

Data set [6] relates to HUVECs. The experiment in a line: HUVEC motility. The class given is cell-based, human. A digest of the protocol: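 Primary cord-vein HUVECs (passages 1–6) grown to confluence (1 × 10^5 seeded) on 0.1% collagen type I. Monolayer scratched with a pipet tip, washed with PBS, then exposed to test compound. Wells photographed at intervals (6 and 24 h). Wound width measured in four areas and compared with initial width. Three independent experiments; significance versus untreated control.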

Data set [7] has as its system HUVECs. The experiment in a line: Disruption of HUVEC capillary-like tubules on Matrigel. As to conditions: 1 h or 3 h incubation. The class given is cell-based, human. A digest of the protocol: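 HUVECs isolated from umbilical cord veins, kept in M200 with low-serum growth supplement, and used at passages 1–6. Matrigel gelled 30 min at 37 °C, overlaid with 6 × 10^4 cells; tubules allowed to form for 6 h. Compound then added for 1 or 3 h. Five fields/well photographed at 10×. Image analysis quantified tubule length, mesh area/number, % area covered and branch points. Three independent experiments.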

Data set [8] has as its system chick embryo chorioallantoic membrane (CAM) blood vessels. The data set can be described thus: CAM assay in fertilized chicken eggs. The data set is classed as in vivo.
The subject of data set [9] is BL6-B16 murine melanoma tumor blood vessels. The experiment in a line: Antivascular activity in vivo, CD31 vessel count in BL6-B16 melanoma. As to conditions: 30 mg/kg ip, 24 h, C57BL/6 mice, P < 0.05. Summed up: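 Six-week-old C57BL/6 mice received 10^5 BL6-B16 melanoma cells in PBS subcutaneously in the dorsolateral flank. At 300 mm3 tumor volume, a single ip dose of 30 mg/kg in DMSO (50 μL) was given. Tumors excised 24 h later, OCT-embedded, frozen, cut into 4–5 μm cryosections. Stained with rat anti-mouse CD31 (1:200) and biotinylated anti-rat secondary. CD31+ vessels counted in 5 fields/section (40× objective); five mice/group.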

Data set [10] relates to HeLa cells. The experiment in a line: Annexin-V/PI apoptosis assay. The data set is classed as cell-based, human. The following applies: 24 or 48 h. Summed up:
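HeLa cells exposed to test compound for 24 or 48 h. Cells harvested and double-stained with annexin-V-FITC and PI. Surface phosphatidylserine exposure read by flow cytometry.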

Data set [11] deals with HeLa cells. The data set can be described thus: Mitochondrial membrane potential. The data set is classed as cell-based, human. As to conditions: 24 or 48 h. A digest of the protocol: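 HeLa cells exposed to compound for 24 or 48 h, then stained with H2-DCFDA for reactive oxygen species. Fluorescence read by flow cytometry. Parallel JC-1 staining assessed mitochondrial membrane potential. Three independent experiments.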

Data set [12] deals with HeLa cells. The data set can be described thus: Western blot analysis of caspases and Bcl-2 family proteins. The class given is cell-based, human. The following applies: for Mcl-1 expression: 48 h, 100 and 250 nM. A digest of the protocol:
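Treated HeLa cells washed in cold PBS and lysed on ice for 30 min. Lysates cleared at 15000g, 4 °C, for 10 min; protein measured by BCA. 10 μg protein resolved on 7.5–15% SDS-PAGE and transferred to PVDF. Membranes blocked in 5% BSA/Tween-PBS overnight at 4 °C. Primary antibodies (e.g., Mcl-1) applied 2 h at room temperature, then peroxidase secondary for 60 min; ECL detection. β-actin reprobe used as loading control.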
For orientation: Immunoblotting shows a protein as a band on a membrane.

Setting [13] is: read-out: average IC50 over the seven cell lines.
[14] abbreviates: read-out: IC50 values range in the seven cell lines.

The structures appear in SMILES notation. Read-outs that look alike come from different tables or passages of the source.

In general, IC50 refers to the concentration needed to halve the response being measured. As to `COc1ccc(/C=C\c2cc(OC)c(OC)c(OC)c2)cc1O` [CA-4, combretastatin A-4], the IC50 in data set [1] was 5 ± 0.6 nM.

`COc1ccc(/C=C\c2cc(OC)c(OC)c(OC)c2)cc1OP(=O)([O-])[O-].[Na+].[Na+]` [CA-4P, combretastatin A-4 phosphate, reference compound]: in data set [2], the “tumor growth inhibition vs control (significance)” value is recorded as “significant relative to the control”.

As for `COC(=O)c1oc2ccccc2c1Nc1cc(OC)c(OC)c(OC)c1` [Compound 3a, Methyl 3-[(3,4,5-Trimethoxyphenyl)amino]benzofuran-2-carboxylate], the IC50 in data set [3] (setting [13]) turned out to be 3300 nM.

For `COC(=O)c1oc2cc(OC)ccc2c1Nc1cc(OC)c(OC)c(OC)c1` [Compound 3g, Methyl 3-(3,4,5-Trimethoxyphenylamino)-6-methoxybenzofuran-2-carboxylate], the half-maximal inhibitory concentration (IC50) was greater than 10000 nM in data set [4], greater than 10000 nM in the data set on PBL stimulated with PHA and 0.3 to 27 nM in data set [3] (setting [14]). Further, the “tumor growth inhibition vs control (significance)” value in [2] is listed as “did not reach statistical significance”. For the same compound, the “reduction in tumor growth compared with vehicle” value in [2] (10 mg/kg intraperitoneally daily) is given as 44.5%. The “body weight change during treatment” value in data set [5] was “only a small decrease in body weight”. The “lowest concentration giving a rise in G2/M cells” value in the data set with Jurkat and HeLa cells stood at 60 nM. Moreover, the “concentration with statistically significant arrest of HUVEC motility” value in the data set on HUVECs [6] (6 h incubation) stood at 25 nM. Moreover, the “concentration with highly significant arrest of HUVEC motility” value with HUVECs [6] (after 24 h, lowest tested concentration) turned out to be 5 nM. Besides, the “HUVEC motility” value in the data set on HUVECs [6] (scratch wound) is recorded as “very efficient in arresting cell motility”. Further, the “effect on preformed HUVEC tubule-like network” value with HUVECs [7] is given as “clearly disrupted the network of HUVECs”. In addition, the “blood vessel number, compound alone” value in data set [8] (100 pmol/egg, without FGF) is recorded as “did not induce blood vessels to increase in number”. In [8] (FGF 100 ng/egg, even at 1 pmol/egg), the “FGF-induced increase of blood vessels” value is “strongly reduced”. The “reduction in number of CD31-positive tumor vessels” value in data set [9] is recorded as “about 20%”. In addition, in the data set with HeLa cells [10], the “apoptosis (annexin-V)” value was “accumulation of annexin-V positive cells”. Besides, the “ROS production (H2-DCFDA)” value with HeLa cells [11] is listed as “production of significant amounts of ROS”. Besides, in the data set on HeLa cells [11], the “mitochondrial transmembrane potential (JC-1)” value was “time- and concentration-dependent increase in the proportion of cells with depolarized mitochondria”. Besides, the “caspase activation (immunoblot)” value in the data set with HeLa cells [12] is “activation of caspase-9 and caspase-3 in a time- and concentration-dependent manner”. The Mcl-1 expression result with HeLa cells [12] is on record as “strongly down-regulated”.

Consider `CCOC(=O)c1oc2cc(OC)ccc2c1Nc1cc(OC)c(OC)c(OC)c1` [Compound 3h, Ethyl 3-(3,4,5-Trimethoxyphenylamino)-6-methoxybenzofuran-2-carboxylate], for which the IC50 in [4] is greater than 10000 nM. Moreover, in data set [3] (setting [14]), the IC50 lay in the range of 13 to 100 nM. Also, in data set [3] (setting [13]), the half-maximal inhibitory concentration (IC50) came out at 34 nM. Also, the “cells arrested in G2/M” value in the data set with Jurkat and HeLa cells (24 h, at higher concentrations) is “more than 70%”. The “lowest concentration giving a rise in G2/M cells” value in the data set with Jurkat and HeLa cells is given as 60 nM. Besides, the “apoptosis (annexin-V)” value in the data set on HeLa cells [10] is reported as “accumulation of annexin-V positive cells”. Besides, in the data set with HeLa cells [11], the “ROS production (H2-DCFDA)” value is “production of significant amounts of ROS”; the “mitochondrial transmembrane potential (JC-1)” value was “time- and concentration-dependent increase in the proportion of cells with depolarized mitochondria”. Further, in the data set on HeLa cells [12], the “caspase activation (immunoblot)” value was “activation of caspase-9 and caspase-3 in a time- and concentration-dependent manner”; the Mcl-1 expression entry is given as “strongly down-regulated”.

As for `COC(=O)c1oc2c(OC)cccc2c1Nc1cc(OC)c(OC)c(OC)c1` [Compound 3i, Methyl 3-(3,4,5-Trimethoxyphenylamino)-7-methoxybenzofuran-2-carboxylate], the concentration for half-maximal inhibition (IC50) in data set [3] (setting [13]) amounted to 370 nM.

In the case of `CCOC(=O)c1oc2c(OC)cccc2c1Nc1cc(OC)c(OC)c(OC)c1` [Compound 3j, Ethyl 3-(3,4,5-Trimethoxyphenylamino)-7-methoxybenzofuran-2-carboxylate], the IC50 in data set [3] (setting [13]) is 670 nM.
